In ChEMBL document CHEMBL4340554, “Design, synthesis and biological evaluation of novel 4,5-dihydro-[1,2,4]triazolo[4,3-f]pteridine derivatives as potential BRD4 inhibitors” (Bioorg Med Chem, 2019):
Activity calls are given as the source filed them. The calls are words filed in the database; no cut-off is given here.

Tested on: MV4-11
Assay: Antiproliferative activity against human MV4-11 cells incubated for 72 hrs by CCK-8 assay
Type: functional, cell-based
Conditions: MV4-11, 72 h

Structure (SMILES)	IC50 [µM]
Cc1nnc2n1-c1cnc(Nc3ccc(F)cc3)nc1N(C1CCCC1)C2	> 30
Cc1nnc2n1-c1cnc(Nc3ccc(S(C)(=O)=O)cc3)nc1N(C1CCCC1)C2	1.92
Cc1nnc2n1-c1cnc(Nc3cccc(Cl)c3)nc1N(C1CCCC1)C2	> 30
Cc1nnc2n1-c1cnc(Nc3ccc(Cl)cc3)nc1N(C1CCCC1)C2	> 30
CCCCc1ccc(Nc2ncc3c(n2)N(C2CCCC2)Cc2nnc(C)n2-3)cc1	> 30
Cc1nnc2n1-c1cnc(Nc3ccc([N+](=O)[O-])cc3)nc1N(C1CCCC1)C2	21.4
Cc1nnc2n1-c1cnc(Nc3ccccc3[N+](=O)[O-])nc1N(C1CCCC1)C2	10.7
Cc1ccc(Nc2ncc3c(n2)N(C2CCCC2)Cc2nnc(C)n2-3)cc1	7.34
COc1cccc(Nc2ncc3c(n2)N(C2CCCC2)Cc2nnc(C)n2-3)c1	6.74
COc1ccc(Nc2ncc3c(n2)N(C2CCCC2)Cc2nnc(C)n2-3)cc1OC	6.79
Cc1nnc2n1-c1cnc(Nc3ccc(C(C)(C)C)cc3)nc1N(C1CCCC1)C2	> 30
COc1ccccc1Nc1ncc2c(n1)N(C1CCCC1)Cc1nnc(C)n1-2	4.17
Cc1cccc(Nc2ncc3c(n2)N(C2CCCC2)Cc2nnc(C)n2-3)c1	> 30
Cc1nnc2n1-c1cnc(Nc3ccc(N)cc3)nc1N(C1CCCC1)C2	1.53
Cc1nnc2n1-c1cnc(Nc3ccc(C(C)C)cc3)nc1N(C1CCCC1)C2	16.2
Cc1sc2c(c1C)C(c1ccc(Cl)cc1)=N[C@@H](CC(=O)OC(C)(C)C)c1nnc(C)n1-2	0.57
COc1ccc(Nc2ncc3c(n2)N(C2CCCC2)Cc2nnc(C)n2-3)cc1	4.84
Cc1nnc2n1-c1cnc(Nc3ccccc3)nc1N(C1CCCC1)C2	5.53
Cc1ccccc1Nc1ncc2c(n1)N(C1CCCC1)Cc1nnc(C)n1-2	8.46

Tested on: MV4-11
Assay: Reduction in c-Myc protein expression in human MV4-11 cells at 1 to 10 uM incubated for 4 hrs Western blotting
Type: functional, cell-based
Conditions: not given
How it was run: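 MV4;11 leukemia cells (used within two months) were grown in IMDM with 10% FBS and 1% penicillin-streptomycin at 37℃ and 5% CO2. Log-phase cells were cultured 24 h, then treated for 4 h. They were lysed at 4℃ and protein was quantified by BCA. Lysates were run on SDS-PAGE (10% separating, 4% stacking gel) and transferred to PVDF. Membranes were blocked 2 h in 5% milk/TBST, probed overnight at 4℃ with anti-c-myc and anti-β-actin, and given secondary antibody for 2 h.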

Structure (SMILES)	Activity
Cc1nnc2n1-c1cnc(Nc3ccc(N)cc3)nc1N(C1CCCC1)C2	Active

Tested on: MV4-11
Assay: Induction of apoptosis in human MV4-11 cells assessed as early apoptotic cells level at 1 uM incubated for 24 hrs by Annexin V-FITC and propidium iodide staining based flow cytometry (reference value: 0.8%)
Type: functional
Conditions: not given

Structure (SMILES)	Activity [%]
Cc1nnc2n1-c1cnc(Nc3ccc(N)cc3)nc1N(C1CCCC1)C2	0.5
Cc1sc2c(c1C)C(c1ccc(Cl)cc1)=N[C@@H](CC(=O)OC(C)(C)C)c1nnc(C)n1-2	0.2

Tested on: MV4-11
Assay: Induction of cell cycle arrest in human MV4-11 cells assessed as accumulation at G1 phase incubated for 24 hrs by propidium iodide staining based flow cytometry
Type: functional
Conditions: not given
How it was run: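 MV4;11 cells, used within two months of culture, grown in IMDM with 10% FBS and 1% penicillin-streptomycin at 37℃ under CO2. Cells were treated with compound for 24 h and then processed with a cell cycle detection kit following the kit protocol. Phase distribution was analysed by flow cytometry.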

Structure (SMILES)	Activity
Cc1nnc2n1-c1cnc(Nc3ccc(N)cc3)nc1N(C1CCCC1)C2	Dose-dependent effect
Cc1sc2c(c1C)C(c1ccc(Cl)cc1)=N[C@@H](CC(=O)OC(C)(C)C)c1nnc(C)n1-2	Dose-dependent effect

Tested on: MV4-11
Assay: Induction of apoptosis in human MV4-11 cells assessed as viable cells level at 1 uM incubated for 24 hrs by Annexin V-FITC and propidium iodide staining based flow cytometry (reference value: 97.7%)
Type: functional
Conditions: not given

Structure (SMILES)	Activity [%]
Cc1nnc2n1-c1cnc(Nc3ccc(N)cc3)nc1N(C1CCCC1)C2	89.7
Cc1sc2c(c1C)C(c1ccc(Cl)cc1)=N[C@@H](CC(=O)OC(C)(C)C)c1nnc(C)n1-2	84.5

Tested on: MV4-11
Assay: Induction of apoptosis in human MV4-11 cells assessed as necrotic cells level at 1 uM incubated for 24 hrs by Annexin V-FITC and propidium iodide staining based flow cytometry (reference value: 0.0%)
Type: functional
Conditions: not given

Structure (SMILES)	Activity [%]
Cc1nnc2n1-c1cnc(Nc3ccc(N)cc3)nc1N(C1CCCC1)C2	5.9
Cc1sc2c(c1C)C(c1ccc(Cl)cc1)=N[C@@H](CC(=O)OC(C)(C)C)c1nnc(C)n1-2	6.1

Tested on: MV4-11
Assay: Induction of apoptosis in human MV4-11 cells assessed as early apoptotic cells level at 5 uM incubated for 24 hrs by Annexin V-FITC and propidium iodide staining based flow cytometry (reference value: 0.8%)
Type: functional
Conditions: not given

Structure (SMILES)	Activity [%]
Cc1nnc2n1-c1cnc(Nc3ccc(N)cc3)nc1N(C1CCCC1)C2	3.8
Cc1sc2c(c1C)C(c1ccc(Cl)cc1)=N[C@@H](CC(=O)OC(C)(C)C)c1nnc(C)n1-2	2.5

Tested on: not listed separately
Assay: Inhibition of […] BRD4 bromodomain 1 incubated for 60 mins by TR-FRET assay
Conditions: not given

Structure (SMILES)	IC50 [µM]
Cc1nnc2n1-c1cnc(Nc3ccc(F)cc3)nc1N(C1CCCC1)C2	1.28
Cc1nnc2n1-c1cnc(Nc3ccc(S(C)(=O)=O)cc3)nc1N(C1CCCC1)C2	0.089
Cc1nnc2n1-c1cnc(Nc3cccc(Cl)c3)nc1N(C1CCCC1)C2	1.43
Cc1nnc2n1-c1cnc(Nc3ccc(Cl)cc3)nc1N(C1CCCC1)C2	1.54
CCCCc1ccc(Nc2ncc3c(n2)N(C2CCCC2)Cc2nnc(C)n2-3)cc1	1.43
Cc1nnc2n1-c1cnc(Nc3ccc([N+](=O)[O-])cc3)nc1N(C1CCCC1)C2	0.54
Cc1nnc2n1-c1cnc(Nc3ccccc3[N+](=O)[O-])nc1N(C1CCCC1)C2	0.18
Cc1ccc(Nc2ncc3c(n2)N(C2CCCC2)Cc2nnc(C)n2-3)cc1	0.38
COc1cccc(Nc2ncc3c(n2)N(C2CCCC2)Cc2nnc(C)n2-3)c1	0.18
COc1ccc(Nc2ncc3c(n2)N(C2CCCC2)Cc2nnc(C)n2-3)cc1OC	0.22
Cc1nnc2n1-c1cnc(Nc3ccc(C(C)(C)C)cc3)nc1N(C1CCCC1)C2	> 30
COc1ccccc1Nc1ncc2c(n1)N(C1CCCC1)Cc1nnc(C)n1-2	0.16
Cc1cccc(Nc2ncc3c(n2)N(C2CCCC2)Cc2nnc(C)n2-3)c1	1.56
Cc1nnc2n1-c1cnc(Nc3ccc(N)cc3)nc1N(C1CCCC1)C2	0.079
Cc1nnc2n1-c1cnc(Nc3ccc(C(C)C)cc3)nc1N(C1CCCC1)C2	0.86
Cc1sc2c(c1C)C(c1ccc(Cl)cc1)=N[C@@H](CC(=O)OC(C)(C)C)c1nnc(C)n1-2	0.066
COc1ccc(Nc2ncc3c(n2)N(C2CCCC2)Cc2nnc(C)n2-3)cc1	0.16
Cc1nnc2n1-c1cnc(Nc3ccccc3)nc1N(C1CCCC1)C2	0.22
Cc1ccccc1Nc1ncc2c(n1)N(C1CCCC1)Cc1nnc(C)n1-2	0.41

Tested on: MV4-11
Assay: Induction of apoptosis in human MV4-11 cells assessed as viable cells level at 5 uM incubated for 24 hrs by Annexin V-FITC and propidium iodide staining based flow cytometry (reference value: 97.7%)
Type: functional
Conditions: not given

Structure (SMILES)	Activity [%]
Cc1nnc2n1-c1cnc(Nc3ccc(N)cc3)nc1N(C1CCCC1)C2	72.5
Cc1sc2c(c1C)C(c1ccc(Cl)cc1)=N[C@@H](CC(=O)OC(C)(C)C)c1nnc(C)n1-2	61.6

Tested on: HL-60
Assay: Antiproliferative activity against human HL60 cells incubated for 72 hrs by CCK-8 assay
Type: functional, cell-based
Conditions: HL-60, 72 h

Structure (SMILES)	IC50 [µM]
Cc1nnc2n1-c1cnc(Nc3ccc(F)cc3)nc1N(C1CCCC1)C2	> 30
Cc1nnc2n1-c1cnc(Nc3ccc(S(C)(=O)=O)cc3)nc1N(C1CCCC1)C2	7.85
Cc1nnc2n1-c1cnc(Nc3cccc(Cl)c3)nc1N(C1CCCC1)C2	> 30
Cc1nnc2n1-c1cnc(Nc3ccc(Cl)cc3)nc1N(C1CCCC1)C2	> 30
CCCCc1ccc(Nc2ncc3c(n2)N(C2CCCC2)Cc2nnc(C)n2-3)cc1	> 30
Cc1nnc2n1-c1cnc(Nc3ccc([N+](=O)[O-])cc3)nc1N(C1CCCC1)C2	> 30
Cc1nnc2n1-c1cnc(Nc3ccccc3[N+](=O)[O-])nc1N(C1CCCC1)C2	> 30
Cc1ccc(Nc2ncc3c(n2)N(C2CCCC2)Cc2nnc(C)n2-3)cc1	29
COc1cccc(Nc2ncc3c(n2)N(C2CCCC2)Cc2nnc(C)n2-3)c1	25.5
COc1ccc(Nc2ncc3c(n2)N(C2CCCC2)Cc2nnc(C)n2-3)cc1OC	26.7
Cc1nnc2n1-c1cnc(Nc3ccc(C(C)(C)C)cc3)nc1N(C1CCCC1)C2	> 30
COc1ccccc1Nc1ncc2c(n1)N(C1CCCC1)Cc1nnc(C)n1-2	19.2
Cc1cccc(Nc2ncc3c(n2)N(C2CCCC2)Cc2nnc(C)n2-3)c1	> 30
Cc1nnc2n1-c1cnc(Nc3ccc(N)cc3)nc1N(C1CCCC1)C2	7.16
Cc1nnc2n1-c1cnc(Nc3ccc(C(C)C)cc3)nc1N(C1CCCC1)C2	> 30
Cc1sc2c(c1C)C(c1ccc(Cl)cc1)=N[C@@H](CC(=O)OC(C)(C)C)c1nnc(C)n1-2	2.91
COc1ccc(Nc2ncc3c(n2)N(C2CCCC2)Cc2nnc(C)n2-3)cc1	18.7
Cc1nnc2n1-c1cnc(Nc3ccccc3)nc1N(C1CCCC1)C2	21.4
Cc1ccccc1Nc1ncc2c(n1)N(C1CCCC1)Cc1nnc(C)n1-2	> 30

Tested on: MV4-11
Assay: Induction of apoptosis in human MV4-11 cells assessed as necrotic cells level at 5 uM incubated for 24 hrs by Annexin V-FITC and propidium iodide staining based flow cytometry (reference value: 0.0%)
Type: functional
Conditions: not given

Structure (SMILES)	Activity [%]
Cc1nnc2n1-c1cnc(Nc3ccc(N)cc3)nc1N(C1CCCC1)C2	3.4
Cc1sc2c(c1C)C(c1ccc(Cl)cc1)=N[C@@H](CC(=O)OC(C)(C)C)c1nnc(C)n1-2	4

Tested on: MV4-11
Assay: Induction of apoptosis in human MV4-11 cells assessed as late apoptotic cells level at 5 uM incubated for 24 hrs by Annexin V-FITC and propidium iodide staining based flow cytometry (reference value: 1.5%)
Type: functional
Conditions: not given

Structure (SMILES)	Activity [%]
Cc1nnc2n1-c1cnc(Nc3ccc(N)cc3)nc1N(C1CCCC1)C2	20.4
Cc1sc2c(c1C)C(c1ccc(Cl)cc1)=N[C@@H](CC(=O)OC(C)(C)C)c1nnc(C)n1-2	31.9

Tested on: MV4-11
Assay: Induction of apoptosis in human MV4-11 cells assessed as late apoptotic cells level at 1 uM incubated for 24 hrs by Annexin V-FITC and propidium iodide staining based flow cytometry (reference value: 1.5%)
Type: functional
Conditions: not given

Structure (SMILES)	Activity [%]
Cc1nnc2n1-c1cnc(Nc3ccc(N)cc3)nc1N(C1CCCC1)C2	3.9
Cc1sc2c(c1C)C(c1ccc(Cl)cc1)=N[C@@H](CC(=O)OC(C)(C)C)c1nnc(C)n1-2	9.1
